Measurements from ChEMBL document CHEMBL1156178, “Discovery of novel 6,6-heterocycles as transient receptor potential vanilloid (TRPV1) antagonists” (J Med Chem, 2010).
≈ marks a conversion by molar mass, not a printed value.

Key:
[1] = Solubility in 0.1 N HCL after 4 hrs by HPLC/MS analysis; type: physicochemical
[2] = Half life in rat at 2.7 mg/kg, iv and 2 mg/kg, po; type: ADME, organism-based; settings: in vivo
[3] = Metabolic stability in rat liver microsomes assessed as compound remaining at 1 uM after 10 mins by LCMS analysis; type: ADME, Microsome; settings: read-out: Activity
Summary of the method: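 Compound (1 μM) incubated at 37 °C with 0.5 mg/mL male pooled rat liver microsomes; NADPH added to start the reaction. Aliquots were taken at 0 and 10 min and quenched into ice-cold acetonitrile with internal standard, then centrifuged. Parent was monitored as the M+1 ion by ESI-LCMS in selected-ion mode. Percent remaining was taken as the 10 min/0 min signal ratio, corrected by internal-standard recovery.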

[4] = system: MDR1; experiment: Apparent permeability across pig LLC-PK1 cells expressing MDR1; type: ADME, cell-based, Sus scrofa
[5] = organism: Rattus norvegicus; experiment: Analgesic activity against carrageenan-induced thermal hyperalgesia in rat; type: functional; settings: read-out: MED
[6] = target: Transient receptor potential cation channel subfamily V member 1 (Homo sapiens, UniProt Q8NER1); experiment: Antagonist activity at human recombinant TRPV1 expressed in HEK293 cells assessed as inhibition of capsaicin-induced calcium mobilization by FLIPR assay
Chain of Transient receptor potential cation channel subfamily V member 1 (Homo sapiens, UniProt Q8NER1) (Q8NER1 whole entry): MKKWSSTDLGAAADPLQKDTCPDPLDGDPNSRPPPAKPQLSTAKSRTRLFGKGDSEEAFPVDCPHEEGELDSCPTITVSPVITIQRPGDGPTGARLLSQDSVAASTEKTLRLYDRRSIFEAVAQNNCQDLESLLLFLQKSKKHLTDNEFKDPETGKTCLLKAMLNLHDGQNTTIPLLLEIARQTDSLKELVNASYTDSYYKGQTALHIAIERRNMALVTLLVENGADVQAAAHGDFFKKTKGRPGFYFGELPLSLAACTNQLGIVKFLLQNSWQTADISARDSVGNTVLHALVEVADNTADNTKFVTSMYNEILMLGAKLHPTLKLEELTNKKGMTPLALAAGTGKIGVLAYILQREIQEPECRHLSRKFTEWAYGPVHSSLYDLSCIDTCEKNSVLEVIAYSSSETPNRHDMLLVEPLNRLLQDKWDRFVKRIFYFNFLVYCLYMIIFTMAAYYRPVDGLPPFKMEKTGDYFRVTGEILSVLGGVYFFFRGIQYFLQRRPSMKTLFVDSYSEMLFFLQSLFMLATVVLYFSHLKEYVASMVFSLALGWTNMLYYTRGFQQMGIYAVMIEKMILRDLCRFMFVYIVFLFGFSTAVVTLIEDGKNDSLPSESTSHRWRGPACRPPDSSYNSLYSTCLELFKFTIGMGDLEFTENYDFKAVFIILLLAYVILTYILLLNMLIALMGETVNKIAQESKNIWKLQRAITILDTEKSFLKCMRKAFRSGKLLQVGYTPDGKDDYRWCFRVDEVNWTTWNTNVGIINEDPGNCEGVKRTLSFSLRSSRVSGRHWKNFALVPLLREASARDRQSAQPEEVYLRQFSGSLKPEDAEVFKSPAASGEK

[7] = target: Transient receptor potential cation channel subfamily V member 1 (Rattus norvegicus, UniProt O35433); experiment: Inhibition of rat TRPV1
Chain of Transient receptor potential cation channel subfamily V member 1 (Rattus norvegicus, UniProt O35433) (O35433 whole entry): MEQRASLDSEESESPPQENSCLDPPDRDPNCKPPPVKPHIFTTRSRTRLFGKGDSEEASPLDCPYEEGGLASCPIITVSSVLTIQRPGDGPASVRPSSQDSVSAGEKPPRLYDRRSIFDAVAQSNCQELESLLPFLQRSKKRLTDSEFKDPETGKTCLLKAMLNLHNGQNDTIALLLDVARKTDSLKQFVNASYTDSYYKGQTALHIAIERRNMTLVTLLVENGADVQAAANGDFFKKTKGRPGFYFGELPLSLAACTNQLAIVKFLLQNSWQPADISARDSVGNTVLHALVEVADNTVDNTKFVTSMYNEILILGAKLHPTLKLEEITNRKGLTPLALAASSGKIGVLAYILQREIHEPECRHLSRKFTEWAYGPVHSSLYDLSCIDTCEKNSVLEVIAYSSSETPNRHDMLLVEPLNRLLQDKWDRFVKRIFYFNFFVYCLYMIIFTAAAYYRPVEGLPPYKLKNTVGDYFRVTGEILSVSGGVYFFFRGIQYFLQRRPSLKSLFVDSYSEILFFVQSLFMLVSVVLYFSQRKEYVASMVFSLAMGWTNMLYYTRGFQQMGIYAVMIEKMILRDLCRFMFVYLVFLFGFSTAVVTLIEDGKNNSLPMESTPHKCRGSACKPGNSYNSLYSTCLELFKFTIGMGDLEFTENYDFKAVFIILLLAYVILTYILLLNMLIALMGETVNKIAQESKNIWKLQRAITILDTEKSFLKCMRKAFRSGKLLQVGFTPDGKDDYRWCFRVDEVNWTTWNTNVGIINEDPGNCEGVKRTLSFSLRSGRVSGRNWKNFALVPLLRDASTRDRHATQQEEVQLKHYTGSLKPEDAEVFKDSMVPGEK

Compound | solubility at 4 h [1] [µg/mL] | IC50 [6] [nM] | other results
FC(F)(F)c1ccc(Nc2ncnc3cc(-c4ncccc4C(F)(F)F)ccc23)cc1 [NGD-8243] | 16 (≈ 36.8 µM) | – | half-life [2]: 8 h; remaining at 10 min, 1 µM [3]: 93%; Papp [4]: 11 ×10⁻⁶ cm/s; minimal effective dose [5]: 0.1 mg/kg
FC(F)(F)c1ccc(Nc2ncnc3nc(-c4ncccc4C(F)(F)F)cnc23)cc1 | 1 (≈ 2.29 µM) | 0.21 | –
O=C(Nc1ccccc1Br)N[C@@H]1CCN(c2ccc(C(F)(F)F)cn2)C1 [SB-705498] | – | – | IC50 [7]: 32 nM
FC(F)(F)c1ccc(Nc2nccc3nc(-c4ncccc4C(F)(F)F)cnc23)nc1 | 12 (≈ 27.5 µM) | 79 | –
FC(F)(F)c1ccc(Nc2cncc3nc(-c4ncccc4C(F)(F)F)ccc23)nc1 | 20 (≈ 45.9 µM) | 460 | –
FC(F)(F)c1ccc(Nc2ncnc3nc(-c4ncccc4C(F)(F)F)ccc23)cc1 | 9 (≈ 20.7 µM) | 0.83 | –
FC(F)(F)c1ccc(Nc2ccnc3cc(-c4ncccc4C(F)(F)F)cnc23)nc1 | 38 (≈ 87.3 µM) | 308 | –
FC(F)(F)c1ccc(Nc2ccnc3nc(-c4ncccc4C(F)(F)F)ccc23)cc1 | 24 (≈ 55.3 µM) | 6.1 | –
